# Reference: ChEMBL document CHEMBL2169847, “New tricks for an old natural product: discovery of highly potent evodiamine derivatives as novel antitumor agents by systemic structure-activity relationship analysis and biological evaluations” (J Med Chem, 2012)
# Experiments:
# Format in all cases: functional
# MDA-MB-435 = test: Cytotoxicity against human MDA-MB-435 cells incubated for 72 hrs by MTT assay; conditions: MDA-MB-435, 72 h
# How it was run: (§1)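 MTT assay. Cells seeded at 5 × 10³/well and grown 24 h at 37 °C, 5% CO₂. Compounds added at several concentrations in triplicate wells, with 0.1% DMSO control, for 72 h. MTT then added for 4 h, formazan dissolved in DMSO, and absorbance read at 570 nm. GI₅₀ by Logit method; three experiments.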
# HCT-116 = test: Cytotoxicity against human HCT116 cells incubated for 72 hrs by MTT assay; conditions: HCT-116, 72 h; how it was run: as §1
# A549 = test: Cytotoxicity against human A549 cells incubated for 72 hrs by MTT assay; conditions: A549, 72 h; how it was run: as §1
SMILES,GI50 (MDA-MB-435),GI50 (HCT-116),GI50 (A549)
CN1c2ccc(Br)cc2C(=O)N2CCc3c([nH]c4ccccc34)C21 (stereo unspecified),1.5 µM,14.1 µM,14.5 µM
CN1c2ccccc2C(=S)N2CCc3c([nH]c4ccccc34)C21 (stereo unspecified),12.2 µM,46.5 µM,90.7 µM
O=C1c2ccccc2OC2c3[nH]c4ccccc4c3CCN12 (stereo unspecified),3.13 µM,3.03 µM,2.4 µM
COc1ccc2c(c1)N(C)C1c3[nH]c4ccccc4c3CCN1C2=O (stereo unspecified),> 200 µM,> 200 µM,> 200 µM
CN1c2ccccc2C(=O)N2CCc3c([nH]c4ccc(Cl)cc34)C21 (stereo unspecified),> 200 µM,> 200 µM,> 200 µM
CN1c2ccccc2C(=O)N2CCc3c([nH]c4ccc(Br)cc34)C21 (stereo unspecified),37.6 µM,> 200 µM,> 200 µM
CN1c2ccc(I)cc2C(=O)N2CCc3c([nH]c4ccccc34)C21 (stereo unspecified),2.94 µM,> 200 µM,> 200 µM
CCOc1ccc2[nH]c3c(c2c1)CCN1C(=O)c2ccccc2N(C)C31 (stereo unspecified),5.93 µM,19.2 µM,> 200 µM
C#CCN(CC#C)c1ccc2c(c1)C(=O)N1CCc3c([nH]c4ccccc34)C1N2C (stereo unspecified),2.03 µM,0.21 µM,> 200 µM
CCCOc1ccc2[nH]c3c(c2c1)CCN1C(=O)c2ccccc2N(C)C31 (stereo unspecified),3.07 µM,8.05 µM,> 200 µM
COc1ccc2c(c1)C(=O)N1CCc3c([nH]c4ccc(O)cc34)C1N2C (stereo unspecified),0.66 µM,0.07 µM,1.6 µM
CN1c2ccccc2C(=O)N2CCc3c([nH]c4ccc([N+](=O)[O-])cc34)C21 (stereo unspecified),> 200 µM,> 200 µM,> 200 µM
CN1c2ccccc2C(=O)N2CCc3c([nH]c4c([N+](=O)[O-])cc([N+](=O)[O-])cc34)C21 (stereo unspecified),0.16 µM,> 200 µM,> 200 µM
Cc1ccc2[nH]c3c(c2c1)CCN1C(=O)c2ccccc2N(C)C31 (stereo unspecified),> 200 µM,> 200 µM,> 200 µM
CN1c2ccccc2C(=O)N2CCc3c([nH]c4ccc(OCc5ccccc5)cc34)C21 (stereo unspecified),41.2 µM,> 200 µM,> 200 µM
Cc1ccc2c(c1)c1c(n2C(=O)c2ccc(Cl)cc2)C2N(CC1)C(=O)c1ccccc1N2C (stereo unspecified),1.14 µM,11.4 µM,> 200 µM
Cc1cccc2c1C(=O)N1CCc3c([nH]c4ccccc34)C1N2C (stereo unspecified),20.2 µM,13.1 µM,14.3 µM
COc1ccc2[nH]c3c(c2c1)CCN1C(=O)c2ccccc2N(C)C31 (stereo unspecified),8.97 µM,> 200 µM,> 200 µM
CN1c2ccccc2C(=O)N2CCc3c(n(C(=O)c4ccc(Cl)cc4)c4ccc(Cl)cc34)C21 (stereo unspecified),72.7 µM,> 200 µM,> 200 µM
O=c1c2cc(F)ccc2nc2n1CCc1c-2[nH]c2ccccc12,15.9 µM,20 µM,47.2 µM
COc1cc2c(cc1OC)N(C)C1c3[nH]c4ccccc4c3CCN1C2=O (stereo unspecified),8.97 µM,> 200 µM,> 200 µM
CN1c2ccccc2C(=S)N2CCc3c(n(C(=O)c4ccc(Cl)cc4)c4ccccc34)C21 (stereo unspecified),> 200 µM,> 200 µM,> 200 µM
Cc1ccc2c(c1)C(=O)N1CCc3c([nH]c4ccccc34)C1N2C (stereo unspecified),0.32 µM,0.61 µM,32.2 µM
CN1c2ccccc2CN2CCc3c(n(C(=O)c4ccc(Cl)cc4)c4ccccc34)C21 (stereo unspecified),96 µM,> 200 µM,> 200 µM
CN1c2cccc(Cl)c2C(=O)N2CCc3c([nH]c4ccccc34)C21 (stereo unspecified),1.43 µM,4.56 µM,5.65 µM
CN1c2ccccc2C(=O)N2CCc3c([nH]c4ccc(OCC5CO5)cc34)C21 (stereo unspecified),0.61 µM,2.98 µM,48.9 µM
CC[C@@]1(O)C(=O)OCc2c1cc1n(c2=O)Cc2cc3c(CN(C)C)c(O)ccc3nc2-1 [TOPOTECAN],0.034 µM,0.4 µM,3.96 µM
